Data as given in ChEMBL document CHEMBL3596157, “Heteroaromatic analogs of the resveratrol analog DMU-212 as potent anti-cancer agents” (2015).

Columns and labels:
Assay type in all cases: functional
[1] = system: HOP-62; assay: Growth inhibition of human HOP62 cells after 48 hrs by SRB assay; conditions: HOP-62, 48 h
Summary of the method: (§1)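 NCI-60 panel screen. Cells exposed for 48 h to five concentrations (10−4, 10−5, 10−6, 10−7 and 10−8 M). Sulforhodamine B optical density is read just before compound addition (time zero) and after 48 h, for both treated and vehicle-control wells. Percent growth is calculated against control. GI50 is the concentration giving a 50% reduction in net cell growth relative to cell numbers on day 0.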

[2] = system: TK-10; assay: Growth inhibition of human TK10 cells after 48 hrs by SRB assay; conditions: TK-10, 48 h
Summary of the method: (§2)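 NCI-60 panel cells; preliminary single-dose screen at 10−5 M, then five-dose testing at 10−4 to 10−8 M (tenfold steps) with 48 h exposure. SRB-stained optical density read before compound addition (time zero), after 48 h with compound, and with vehicle control. Percent growth is calculated against control. GI50 is the concentration giving 50% reduction in net growth relative to day-0 cell number.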

[3] = system: K562; assay: Growth inhibition of human K562 cells after 48 hrs by SRB assay; conditions: K562, 48 h; summary of the method: as §1
[4] = system: OVCAR-8; assay: Growth inhibition of human OVCAR8 cells after 48 hrs by SRB assay; conditions: OVCAR-8, 48 h; summary of the method: as §1
[5] = system: NCI-H23; assay: Growth inhibition of human NCI-H23 cells after 48 hrs by SRB assay; conditions: NCI-H23, 48 h; summary of the method: as §1
[6] = system: 786-0; assay: Growth inhibition of human 786-0 cells after 48 hrs by SRB assay; conditions: 786-0, 48 h; summary of the method: as §1
[7] = Growth inhibition of human SF295 cells after 48 hrs by SRB assay; conditions: SF-295, 48 h; summary of the method: as §1
[8] = system: SNB-19; assay: Growth inhibition of human SNB19 cells after 48 hrs by SRB assay; conditions: SNB-19, 48 h; summary of the method: as §1
[9] = Growth inhibition of human NCI-ADR-RES cells after 48 hrs by SRB assay; summary of the method: as §1
[10] = system: NCI-H226; assay: Growth inhibition of human NCI-H226 cells after 48 hrs by SRB assay; conditions: NCI-H226, 48 h; summary of the method: as §1
[11] = system: SN12C; assay: Growth inhibition of human SN12C cells after 48 hrs by SRB assay; summary of the method: as §1
[12] = system: A498; assay: Growth inhibition of human A498 cells after 48 hrs by SRB assay; conditions: A498, 48 h; summary of the method: as §1
[13] = system: SNB-75; assay: Growth inhibition of human SNB75 cells after 48 hrs by SRB assay; conditions: SNB-75, 48 h; summary of the method: as §2
[14] = system: SR; assay: Growth inhibition of human SR cells after 48 hrs by SRB assay; summary of the method: as §2
[15] = system: UACC-257; assay: Growth inhibition of human UACC257 cells after 48 hrs by SRB assay; conditions: UACC-257, 48 h; summary of the method: as §2
[16] = system: HL-60(TB); assay: Growth inhibition of human HL-60(TB) cells after 48 hrs by SRB assay; conditions: HL-60, 48 h
Summary of the method: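 NCI-60 panel screen: cells were exposed to test agent at five concentrations (10−4, 10−5, 10−6, 10−7 and 10−8 M) for 48 h. Sulforhodamine B optical density was read at time zero and after exposure to compound or vehicle control, and growth percentage versus control was calculated. GI50 was taken as the concentration giving a 50% reduction in net cell growth relative to day 0 cell numbers.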

[17] = system: HT-29; assay: Growth inhibition of human HT-29 cells after 48 hrs by SRB assay; conditions: HT-29, 48 h; summary of the method: as §1
[18] = system: A549; assay: Growth inhibition of human A549/ATCC cells after 48 hrs by SRB assay; conditions: A549, 48 h; summary of the method: as §1
[19] = Growth inhibition of human COLO205 cells after 48 hrs by SRB assay; conditions: COLO 205, 48 h; summary of the method: as §1
[20] = system: OVCAR-3; assay: Growth inhibition of human OVCAR3 cells after 48 hrs by SRB assay; conditions: OVCAR-3, 48 h; summary of the method: as §1
[21] = system: NCI-H460; assay: Growth inhibition of human NCI-H460 cells after 48 hrs by SRB assay; conditions: NCI-H460, 48 h; summary of the method: as §1
[22] = system: T47D; assay: Growth inhibition of human T47D cells after 48 hrs by SRB assay; summary of the method: as §2
[23] = system: SK-OV-3; assay: Growth inhibition of human SKOV3 cells after 48 hrs by SRB assay; conditions: SK-OV-3, 48 h; summary of the method: as §1
[24] = system: OVCAR-5; assay: Growth inhibition of human OVCAR5 cells after 48 hrs by SRB assay; conditions: OVCAR-5, 48 h; summary of the method: as §1
[25] = system: UACC-62; assay: Growth inhibition of human UACC62 cells after 48 hrs by SRB assay; conditions: UACC-62, 48 h; summary of the method: as §2
[26] = Growth inhibition of human RPMI8226 cells after 48 hrs by SRB assay; conditions: RPMI-8226, 48 h; summary of the method: as §1
[27] = system: NCI-H322M; assay: Growth inhibition of human NCI-H322M cells after 48 hrs by SRB assay; summary of the method: as §1
[28] = Growth inhibition of human SF539 cells after 48 hrs by SRB assay; conditions: SF-539, 48 h; summary of the method: as §1
[29] = system: MCF7; assay: Growth inhibition of human MCF7 cells after 48 hrs by SRB assay; conditions: MCF7, 48 h; summary of the method: as §1
[30] = system: M14; assay: Growth inhibition of human M14 cells after 48 hrs by SRB assay; conditions: M14, 48 h; summary of the method: as §1

`COc1cc(/C=C/c2cc3ccccc3o2)cc(OC)c1OC` gave a GI50 [1] of 775 nM, a GI50 [2] of 8460 nM and a GI50 [3] of 267 nM. The GI50 [4] was 2050 nM, the GI50 [5] was 3090 nM and the GI50 [6] was 850 nM. The GI50 [7] was 356 nM, the GI50 [8] was 584 nM and the GI50 [9] was 511 nM. It also gave a GI50 [10] of 1100 nM, a GI50 [11] of 4090 nM and a GI50 [12] of 408 nM. The GI50 [13] was 475 nM, the GI50 [14] was 94 nM and the GI50 [15] was 16400 nM. For the same compound, the GI50 [16] was 356 nM, the GI50 [17] was 375 nM and the GI50 [18] was 615 nM. For the same compound, the GI50 [19] was 406 nM, the GI50 [20] was 429 nM and the GI50 [21] was 416 nM. It also gave a GI50 [22] of 693 nM, a GI50 [23] of 656 nM and a GI50 [24] of 2940 nM. The GI50 [25] was 507 nM, the GI50 [26] was 700 nM and the GI50 [27] was 15900 nM. For the same compound, the GI50 [28] was 273 nM, the GI50 [29] was 373 nM and the GI50 [30] was 479 nM.
